Assay results published in ChEMBL document CHEMBL1156795, “Rational design of 5-phenyl-3-isoxazolecarboxylic acid ethyl esters as growth inhibitors of Mycobacterium tuberculosis. a potent and selective series for further drug development” (J Med Chem, 2010).
Values after ≈ are worked out from the molar mass of the structure shown.

Columns and labels:
Type in all cases: functional
[1] = tested on: Mycobacterium tuberculosis; assay: Antimycobacterial activity against streptomycin-resistant Mycobacterium tuberculosis H37Rv after 16 to 24 hrs by microplate alamar
Summary of the method: (§1)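 MIC by MABA against Mtb strains resistant to isoniazid, rifampin or streptomycin. Values are averages of two to three independent experiments.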

[2] = tested on: Mycobacterium tuberculosis; assay: Antimycobacterial activity against isoniazid-resistant Mycobacterium tuberculosis H37Rv after 16 to 24 hrs by microplate alamar; summary of the method: as §1
[3] = tested on: Mycobacterium tuberculosis; assay: Antimycobacterial activity against rifampin-resistant Mycobacterium tuberculosis H37Rv after 16 to 24 hrs by microplate alamar; summary of the method: as §1

Row | Structure (SMILES) | MIC [1] | MIC [2] | MIC [3]
1 | CCOC(=O)c1cc(-c2cccc(OCc3c(F)cccc3F)c2)on1 | 1.1 µM (≈ 0.395 µg/mL) | 1.1 µM (≈ 0.395 µg/mL) | 1 µM (≈ 0.359 µg/mL)
2 | CCOC(=O)c1cc(-c2cccc(OCc3cccc(F)c3F)c2)on1 | 1 µM (≈ 0.359 µg/mL) | 1 µM (≈ 0.359 µg/mL) | 1 µM (≈ 0.359 µg/mL)
3 | CCOC(=O)c1cc(-c2cccc(OCc3cccc(C(F)(F)F)c3)c2)on1 | 0.9 µM (≈ 0.352 µg/mL) | 0.9 µM (≈ 0.352 µg/mL) | 1 µM (≈ 0.391 µg/mL)
4 | CCOC(=O)c1cc(-c2cccc(OCc3ccccc3Cl)c2)on1 | 1 µM (≈ 0.358 µg/mL) | 1 µM (≈ 0.358 µg/mL) | 1 µM (≈ 0.358 µg/mL)
5 | CCOC(=O)c1cc(-c2cccc(OCc3cccc(Br)c3)c2)on1 | 1 µM (≈ 0.402 µg/mL) | 1 µM (≈ 0.402 µg/mL) | 1 µM (≈ 0.402 µg/mL)
6 | CCOC(=O)c1cc(-c2cccc(OCc3cc(F)ccc3F)c2)on1 | 1.2 µM (≈ 0.431 µg/mL) | 1 µM (≈ 0.359 µg/mL) | 1 µM (≈ 0.359 µg/mL)
7 | CCOC(=O)c1cc(-c2cccc(OCc3cccc(C(F)(F)F)c3F)c2)on1 | 1 µM (≈ 0.409 µg/mL) | 0.9 µM (≈ 0.368 µg/mL) | 1 µM (≈ 0.409 µg/mL)
8 | NNC(=O)c1ccncc1 [ISONIAZID] | 0.5 µM (≈ 0.0686 µg/mL) | > 128 µM | 0.4 µM (≈ 0.0549 µg/mL)
9 | CO[C@H]1/C=C/O[C@@]2(C)Oc3c(C)c(O)c4c(O)c(c(/C=N/N5CCN(C)CC5)c(O)c4c3C2=O)NC(=O)/C(C)=C\C=C\[C@H](C)[C@H](O)[C@@H](C)[C@@H](O)[C@@H](C)[C@H](OC(C)=O)[C@@H]1C [RIFAMPIN] | > 0.1 µM | > 0.1 µM | > 32 µM
10 | CN[C@@H]1[C@H](O[C@H]2[C@H](O[C@H]3[C@H](O)[C@@H](O)[C@H](N=C(N)N)[C@@H](O)[C@@H]3N=C(N)N)O[C@@H](C)[C@]2(O)C=O)O[C@@H](CO)[C@H](O)[C@H]1O [STREPTOMYCIN] | > 32 µM | 0.4 µM (≈ 0.233 µg/mL) | 0.2 µM (≈ 0.116 µg/mL)
